Measured values pooled from the literature.
Each line is one published result; the experiments were not run side by side.
Target: Phosphorylase b kinase gamma catalytic chain, liver/testis isoform (PHKG2, Homo sapiens, UniProt P15735)
Residues used in one study (P15735 1-406): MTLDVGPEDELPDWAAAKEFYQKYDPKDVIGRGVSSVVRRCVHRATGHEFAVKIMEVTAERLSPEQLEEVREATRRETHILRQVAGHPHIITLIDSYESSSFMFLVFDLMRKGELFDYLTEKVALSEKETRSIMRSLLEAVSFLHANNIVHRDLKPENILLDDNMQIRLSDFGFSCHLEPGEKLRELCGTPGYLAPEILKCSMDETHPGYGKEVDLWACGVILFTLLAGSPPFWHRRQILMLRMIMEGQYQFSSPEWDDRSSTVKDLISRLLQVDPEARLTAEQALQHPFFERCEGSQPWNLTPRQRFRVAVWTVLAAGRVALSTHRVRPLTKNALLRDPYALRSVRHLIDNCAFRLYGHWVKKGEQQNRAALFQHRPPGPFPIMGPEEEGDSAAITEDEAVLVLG

| Structure (SMILES) | test | test system | setting | measurement | result |
| --- | --- | --- | --- | --- | --- |
| CC(C)(C)c1nc2c(s1)c1nc(N)ncc1c1ccc(NS(=O)(=O)c3c(F)cccc3F)c(F)c12 | enzyme activity, inhibitor, radiometric | – | 1 µM | remaining activity | 92% |
| CCN(CC)CCNC(=O)c1c(C)[nH]c(/C=C2\C(=O)Nc3ccc(F)cc32)c1C | enzyme activity, inhibitor | – | 0.3 µM | inhibition | 81% |
| Cc1ccc(C(=O)Nc2ccc(CN3CCN(C)CC3)c(C(F)(F)F)c2)cc1C#Cc1cnc2cccnn12 | enzyme activity, inhibitor | – | 23.5 nM | remaining activity | 100% |
| CCCOc1ccc(OC)c(F)c1C(=O)c1ccc(C(=O)N[C@@H]2CNC[C@H]2NC(=O)c2ccc3[nH]ncc3c2)cc1 | enzyme activity, inhibitor | – | 10 µM | remaining activity | 51% |
| Cc1ccc(Nc2nccc(N(C)c3ccc4c(C)n(C)nc4c3)n2)cc1S(N)(=O)=O | enzyme activity, inhibitor | – | 10 µM | inhibition | -2% |
| Clc1ccc(Nc2nnc(Cc3ccncc3)c3ccccc23)cc1 | cell-free assay | – | 0.5 µM | remaining signal | 91.8% |
| CC(C)CC(=O)N1CCc2nc(-c3ccc(Br)cc3)nc(N(C)Cc3ccccc3)c2C1 | cell-free assay, competition with immobilised ligand | – | 0.1 µM | remaining binding | 100% |
| COc1cc2ncnc(Nc3ccc(Oc4ccccc4)cc3C)c2cc1OC | enzyme activity, inhibitor | – | 1 µM | inhibition | 0% |
| O=C(Nc1cccnn1)N1CCC(=Cc2cccc(Oc3ccc(C(F)(F)F)cn3)c2)CC1 | cell-free assay, competition with immobilised ligand | – | 1 µM | remaining binding | 88% |
| COc1cc2c(Nc3ccc(Br)cc3F)ncnc2cc1OCC1CCN(C)CC1 | cell-free assay | – | 0.5 µM | remaining signal | 99.1% |
| NS(=O)(=O)c1cc(NC(=O)C2(c3ccccc3Cl)CC2)ccc1Oc1cccc(Cl)c1 | cell-free assay, competition with immobilised ligand | – | 1 µM | remaining binding | 100% |
| CC/C(=N\NC(=O)NCc1cccc(O)c1)c1ccc(O)c(C)c1O | enzyme activity, inhibitor | – | 0.1 µM | inhibition | -2.9% |
| O=C(Nc1cnn(-c2csc(C(=O)NC3COC3)c2)c1)Nc1c(F)cccc1Cl | enzyme activity, inhibitor | – | 5 µM | remaining activity | 131% |
| N#CCCc1ccc2c(c1)-c1[nH]c3ccc([N+](=O)[O-])cc3c1CC(=O)N2 | cell-free assay | – | 0.5 µM | remaining signal | 99.1% |
| CCC(=O)N[C@H]1CC[C@@H](C(=O)N(C)c2ccc(-c3nc4ccccc4o3)cc2)C1 | cell-free assay, competition with immobilised ligand | – | 1 µM | remaining binding | 100% |
| COc1cccc2c(NCc3ccccc3)nc(-n3c(N)nc4ccccc43)nc12 | target engagement in cells, inhibitor, chemoproteomics | – | 20 mM | inhibition | 4.6% |
| O=C1NC(=O)c2cc(Nc3ccc(F)cc3)c(Nc3ccc(F)cc3)cc21 | cell-free assay | – | 0.5 µM | remaining signal | 97.1% |
| CCCCN(CCCC)C(=O)CN1C[C@H](c2cc(OC)c3c(c2)OCO3)[C@@H](C(=O)O)[C@@H]1CC(C)(C)CCC | cell-free assay, competition with immobilised ligand | – | 1 µM | remaining binding | 100% |
| COc1cc(Cl)c(C(=O)N[C@@H](CN[C@H]2CC[C@@H](N)CC2)Cc2ccc(C#N)cc2)cc1-c1ccc(CN[C@H](C)c2ccc(C)cc2)o1 | enzyme activity, inhibitor | – | 1 µM | remaining activity | 103% |
| CCN(CC)c1ccc(C2=NNC(=O)CC2C)cc1[N+](=O)[O-] (stereo not drawn) | enzyme activity, inhibitor | – | 10 µM | remaining activity | 107% |
| CCN1CCN(Cc2ccc(NC(=O)c3ccc(C)c(Oc4ccnc5[nH]ccc45)c3)cc2C(F)(F)F)CC1 | target engagement in cells, inhibitor, chemoproteomics | Huh-7 | 10 µM | inhibition | -12.3% |
| CNCc1ccccc1-c1csc([C@H](C)Nc2nc(C)nc3cc(OC)c(OC)cc23)c1 | cell-free assay, competition with immobilised ligand | – | 1 µM | remaining binding | 100% |
| CC(C)(O)[C@H]1CC[C@H](Nc2ccc3ncc(-c4cccc(C(F)(F)F)c4)n3n2)CC1 | enzyme activity, inhibitor | – | 1 µM | remaining activity | 99.4% |
| CO[C@@H](C)c1c(Nc2ccc([C@H](N(C)C(=O)C3CCS(=O)(=O)CC3)C(F)(F)F)cc2)cnc2cc(Cl)nn12 | cell-free assay, competition with immobilised ligand | – | 1 µM | remaining binding | 96% |
| Oc1cccc(-c2nc(N3CCOCC3)c3oc4ncccc4c3n2)c1 | cell-free assay | – | 0.5 µM | remaining signal | 99.1% |
| Cn1nc(C(F)(F)F)cc1-c1cnc(N2CCc3cc(S(=O)(=O)Nc4c(F)cc(Cl)cc4F)cc(N4CCCC4=O)c32)nc1 | cell-free assay, competition with immobilised ligand | – | 1 µM | remaining binding | 96% |
| CC(C)c1ccc(NC(=O)c2cccs2)c(-c2nc3ccccc3[nH]c2=O)c1 | enzyme activity, inhibitor | – | 1 µM | activity vs control | 96% |
